Series [1] can be described thus: Cytotoxicity against MDCK cells assessed as reduction in cell viability after 48 hrs by MTT assay. The conditions noted are these: dog. It counts as cell-based, Canis lupus familiaris. In outline: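 MDCK cells, 2 x 10⁴/well, grown 24 h, then exposed to serial compound dilutions or DMSO in DMEM/10% FBS for 48 h at 37 °C. MTT (5 mg/mL in PBS) was added for 4 h, then cells were lysed in solubilization solution overnight at 37 °C and read at 620 nm.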
A general note: Tetrazolium assays rely on reduction of a dye to a coloured formazan, in cell work by metabolically active cells.

Another series relates to Influenza A virus. Kind of series: Antiviral activity against Influenza A virus A/PR/8/34 (H1N1) infected in MDCK cells measured after 48 hrs post infection by plaque reduction assay. As to conditions: A/Puerto Rico/8/1934(H1N1). It counts as functional, organism-based. The essentials:
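MDCK cells, 5 x 10⁵/well, grown 24 h at 37 °C, washed in serum-free DMEM, then infected with A/PR/8/34 (Cambridge lineage) at 40 PFU/well for 1 h at 37 °C. Medium held TPCK-trypsin 1 μg/mL and 0.14% BSA, with compound at varied concentrations or DMSO. Overlay was the same medium plus 1.2% Avicel. At 48 h cells were formaldehyde-fixed and toluidine-blue stained. Plaques were counted against DMSO (100%).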

Series [2] addresses PA/PB1 (Influenza A virus (A/Puerto Rico/8/1934(H1N1)), UniProt P03431+P03433). Kind of series: Inhibition of Influenza A virus 6His-tagged PA (239 to 716 residues)/GST-tagged PB1 (1 to 25 residues) protein-protein interaction expressed in Escherichia coli measured after overnight incubation by ELISA. (An ELISA detects its analyte on a solid surface through an enzyme-linked reagent.)

A short description of series [3]: Therapeutic index, ratio of CC50 for MDCK cells to EC50 for Influenza A virus A/PR/8/34 (H1N1) infected in MDCK cells. As to conditions: dog, read-out: Ratio CC50/EC50. It counts as toxicity, cell-based.

The results in this text go back to ChEMBL document CHEMBL4190233, “Exploring the cycloheptathiophene-3-carboxamide scaffold to disrupt the interactions of the influenza polymerase subunits and obtain potent anti-influenza activity” (Eur J Med Chem, 2017).

A value given as a limit tells only on which side of the number the result lay.

On to `CN1CCN(C(=O)c2c(NC(=O)c3ccccc3O)sc3c2CCCCC3)CC1`, for which the CC50 (usually the concentration at which the toxic effect on the cells reaches its halfway point) at 48 h in series [1] was > 250 µM. In addition, in the series on Influenza A virus, the concentration for a half-maximal effect (EC50) – broadly, the concentration that produces a half-maximal response – came out at 94 µM. In addition, the IC50 (usually the concentration that gives 50% inhibition) in series [2] was > 200 µM.
Take `CSCC[C@H](N)C(=O)N[C@@H](CC(=O)O)C(=O)N[C@H](C(=O)N[C@@H](CC(N)=O)C(=O)N1CCC[C@H]1C(=O)N[C@H](C(=O)N[C@@H](CC(C)C)C(=O)N[C@@H](CC(C)C)C(=O)N[C@@H](Cc1ccccc1)C(=O)N[C@@H](CC(C)C)C(=O)N[C@@H](CCCCN)C(=O)N[C@H](C(=O)N1CCC[C@H]1C(=O)N[C@@H](C)C(=O)N[C@@H](CCC(N)=O)C(=O)O)C(C)C)[C@@H](C)O)C(C)C`: in series [1], the CC50 at 48 h is > 100 µM. Also, the EC50 in the series on Influenza A virus turned out to be 41 µM.
With `O=C(Nc1sc2c(c1C(=O)NC1CCCCC1)CCCCC2)c1ccccc1O`, the CC50 at 48 h in series [1] worked out at 172 µM. In addition, the EC50 in the series with Influenza A virus was > 100 µM. It took 114 µM to reach half-maximal inhibition in series [2] (IC50).
Consider `O=C(Nc1sc2c(c1C(=O)Nc1ccc(Cl)cc1)CCCCC2)c1ccccc1O`, for which, in series [1], the CC50 at 48 h was > 250 µM. Moreover, the concentration for a half-maximal effect (EC50) in the series with Influenza A virus worked out at 1.2 µM. This compound yielded an IC50 in series [2] of 18 µM. Besides, the selectivity ratio in series [3] is > 200.
`COc1ccccc1C(=O)Nc1sc2c(c1C(=O)Nc1ccc(Cl)cc1)CCCCC2`: the CC50 at 48 h in series [1] was > 250 µM. For the same compound, it took 82 µM to reach a half-maximal effect with Influenza A virus (EC50). Further, half-maximal inhibition in series [2] (IC50) was put at 78 µM.
For `O=C(Nc1sc2c(c1C(=O)Nc1nccs1)CCCCC2)c1ccccc1O`, the CC50 at 48 h in series [1] was > 250 µM. Also, a half-maximal response with Influenza A virus (EC50) required 0.18 µM. Besides, it took 69 µM to reach half-maximal inhibition in series [2] (IC50). In addition, the selectivity ratio in series [3] is > 1390.
As to `CC(C)NC(=O)c1c(NC(=O)c2ccccc2O)sc2c1CCCCC2`, in series [1], the CC50 at 48 h was > 250 µM. For the same compound, the half-maximal effective concentration (EC50) with Influenza A virus was > 100 µM. For the same compound, in series [2], the IC50 was > 200 µM.
In the case of `NC(=O)c1ncn([C@@H]2O[C@H](CO)[C@@H](O)[C@H]2O)n1` [RIBAVIRIN], the CC50 at 48 h in series [1] is > 250 µM. In the series on Influenza A virus, it took 10 µM to reach a half-maximal effect (EC50).
For the compound `Nc1ccccc1C(=O)Nc1sc2c(c1C(=O)Nc1ccccn1)CCCCC2`, the CC50 at 48 h in series [1] was > 250 µM. The compound further returned an EC50 with Influenza A virus of 101 µM. Further, the half-maximal inhibitory concentration (IC50) in series [2] was > 200 µM.
In the same order, the values of `O=C(Nc1sc2c(c1C(=O)Nc1ccccn1)CCCCC2)c1ccc(O)cc1` are > 250 µM, 19 µM and 26 µM.
As for `COc1ccccc1NC(=O)c1c(NC(=O)c2ccc(Cl)cc2)sc2c1CCCCC2`, the CC50 at 48 h in series [1] was > 250 µM. The compound also displayed a 50% effective concentration (EC50) in the series with Influenza A virus of 24 µM. Also, half-maximal inhibition in series [2] (IC50) was put at 45 µM.
On to `O=C(Nc1sc2c(c1C(=O)Nc1ccccn1)CCCCC2)c1ccccc1O`, for which the CC50 at 48 h in series [1] was > 250 µM. It took 2.6 µM to reach a half-maximal effect in the series on Influenza A virus (EC50). Also, in series [2], the IC50 came out at 15 µM. The selectivity ratio in series [3] is > 96.
With `O=C(Nc1sc2c(c1C(=O)NCc1ccccc1)CCCCC2)c1ccccc1O`, the cytotoxic concentration (CC50) at 48 h in series [1] is 172 µM. For the same compound, the half-maximal effective concentration (EC50) in the series on Influenza A virus is > 100 µM. Also, in series [2], half-maximal inhibition (IC50) required 191 µM.
The like results for `O=C(Nc1sc2c(c1C(=O)Nc1ccccc1)CCCCC2)c1ccccc1O` were, in that order, > 250 µM, 30 µM and 58 µM.
Regarding `CC(C)(C)NC(=O)c1c(NC(=O)c2ccccc2O)sc2c1CCCCC2`, the CC50 at 48 h in series [1] was > 250 µM. Besides, the EC50 in the series on Influenza A virus was > 100 µM. Moreover, the IC50 in series [2] is 156 µM.
Turning to `O=C(Nc1sc2c(c1C(=O)Nc1ccc(F)cc1)CCCCC2)c1ccccc1O`, in series [1], the cytotoxic concentration (CC50) at 48 h was > 250 µM. In the series with Influenza A virus, this compound registered a half-maximal effective concentration (EC50) of 1.2 µM. For the same compound, in series [2], half-maximal inhibition (IC50) was put at 20 µM. Besides, in series [3], the selectivity ratio was > 200.
In the case of `O=C(Nc1sc2c(c1C(=O)Nc1ccccn1)CCCCC2)c1cccc(O)c1`, in series [1], the CC50 at 48 h turned out to be 248 µM. The compound also came in with an EC50 in the series with Influenza A virus of 22 µM. The same compound registered an IC50 in series [2] of 23 µM.
`O=C(Nc1sc2c(c1C(=O)Nc1ccccc1O)CCCCC2)c1ccc(Cl)cc1`: the CC50 at 48 h in series [1] amounted to 28 µM. In the series with Influenza A virus, this compound displayed an EC50 of 1.8 µM. The same compound gave a concentration for half-maximal inhibition (IC50) in series [2] of 26 µM.
In the same order, the values of `O=C(Nc1sc2c(c1C(=O)NCc1ccccn1)CCCCC2)c1ccccc1O` are > 250 µM, > 100 µM and 33 µM.
For the compound `O=C(Nc1sc2c(c1C(=O)N1CCN(c3ccccn3)CC1)CCCCC2)c1ccccc1O`, in series [1], the CC50 at 48 h was 145 µM. Further, in the series with Influenza A virus, the EC50 was > 100 µM. The same compound gave an IC50 in series [2] of 197 µM.
Take `Nc1ccc(C(=O)Nc2sc3c(c2C(=O)Nc2ccccn2)CCCCC3)cc1`: the CC50 at 48 h in series [1] is > 250 µM. The compound further had an EC50 with Influenza A virus of 0.26 µM. In series [2], this compound gave an IC50 of 65 µM.
The like results for `O=C(Nc1sc2c(c1C(=O)Nc1ccccc1O)CCCCC2)c1ccccn1` were, in that order, > 250 µM, 8.2 µM and 118 µM.
The like results for `COc1ccccc1C(=O)Nc1sc2c(c1C(=O)Nc1ccccn1)CCCCC2` were, in that order, 147 µM, 86 µM and 22 µM.
